Unmarked numbers belong to inactive results. Inconclusive results are not listed. The source made the active and inactive calls.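 The calls were made as follows, unless noted: active = inhibition over a set limit, the all-compound mean plus 3 SD, in both replicate runs; inconclusive = over that limit in just one replicate run; inactive = at or under that limit in both runs.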
What was measured:
[1] = S. cerevisiae growth inhibition in permissive medium (OD615), pilot counter-assay for S. cerevisiae lifespan shortening project, permissive growth control (AID 705;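 active = growth inhibition above 25% in both replicates, a cutoff set 3 SD above the mean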); conditions: OD615, 24 h, at 10 µM, active compounds read high
Method in brief: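 assay system = Saccharomyces cerevisiae strain carrying genetically modified DeaD replicative-lifespan system | medium = SC raffinose/galactose permissive medium | dosing = 10 µM single dose, 0.25% DMSO | schedule = 24 h compound exposure at 30 °C after 4 h pre-growth | measured by = OD at 615 nm | read-out basis = growth inhibition from lowered OD615 after 24 h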

[2] = S. cerevisiae growth inhibition in restrictive medium, OD615, pilot screen, restrictive growth control, yeast lifespan reduction project (AID 706;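 active = growth inhibition above a set limit, 3 SD over mean compound inhibition, in both replicates, cut at about 43% in these data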;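 also: modified DeaD lifespan yeast strain shifted to restrictive glucose medium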); conditions: OD615, 48 h, at 10 µM, active compounds read high
Method in brief: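 Buffer or medium: CSMM-D glucose medium. Material: genetically modified Saccharomyces cerevisiae, DeaD replicative lifespan assay strain. Times: 48 h compound exposure at 30 °C. Measured by: optical density at 615 nm.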

[3] = doxorubicin toxicity protection in MRP-1 cells – H69AR cells, CellTiter-Glo, duplicate, MRP-1 activator project, pilot screen (AID 807;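 active = viability increase at or above a cutoff of the median across tested compounds plus 3 SD, cut at about 8.5% in these data, passing the limit was not always enough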;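 also: compound pretreatment 18-22 h then 72 h combined with doxorubicin; 0% = doxorubicin alone and 100% = vehicle without doxorubicin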); conditions: H69AR viability with doxorubicin, CellTiter-Glo luminescence; at 10 µM; active compounds read high
[4] = viability of HCT116 without oncogenic beta-catenin – human colon tumor cells, pilot screen (AID 823;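 active = cell viability at or below a set limit in both duplicate runs, the limit being the all-compound median minus 4 SD, cut at about 23% in these data, passing the limit was not always enough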;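 also: 0% = wells killed by 20 µM Hyamine and 100% = untreated DMSO cell wells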); conditions: HCT116 beta-catenin knockout viability, CellTiter-Glo, 60 h; at 10 µM; active compounds read low
[5] = viability of PTEN-null HCT116 cells – cell-based, HCT116 clonal line, CellTiter-Glo, pilot screen (AID 824;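 active = viability at or below 27.92% in each of two runs, the all-compound median minus 4 SD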;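 also: 0% = 20 µM Hyamine control and 100% = vehicle cell control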); conditions: HCT116 PTEN-deleted viability, 60 h, at 10 µM, active compounds read low
[6] = RAM pathway blockade in budding yeast – dse1pr::URA3 reporter, 5-FOA selection, pilot screen (AID 869);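 also: 0% = DMSO wells with no growth and 100% = 10 µM 1-NA-PP1 with full growth; RAM network block rescues cells from 5-FOA so hits raise OD615 growth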; conditions: S. cerevisiae dse1pr::URA3 5-FOA growth, OD615, 2 d; at 10 µM; active compounds read high; strain carries analog-sensitive mutant Cbk1 kinase
[7] = RAM signaling pathway blockade in yeast – S. cerevisiae, Pdr1DBD-CYC8 efflux-inhibited sensitized strain, primary screen (AID 1298;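 active = RAM network inhibition above 8.4% in each of two replicates, 3 SD over the compound average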;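 also: 0% = DMSO untreated cells without growth and 100% = 10 µM 1-NA-PP1 full growth; higher means more yeast growth rescued from 5-FOA killing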); conditions: S. cerevisiae cbk1-as DSE1-URA3 strain, 5-FOA growth OD615, 2 d; at 50 µM; active compounds read high

Structure (SMILES) | growth inhibition [1] [%] | growth inhibition [2] [%] | viability increase [3] [%] | viability [4] | viability [5] | inhibition [6] [%] | RAM network inhibition [7] [%]
O=C(c1ccc(CS(=O)(=O)c2ccc(Br)cc2)o1)N1CCN(c2ccccn2)CC1 | -5.91 | -14.9 | -3.76 | 98.8% | 84.4% | 1.34 | 4.8
Cc1oc(-c2ccccc2F)nc1CS(=O)CC(=O)NCc1ccc2c(c1)OCO2 (centres undefined) | -13.9 | 2.87 | -1.41 | 94.2% | 89.3% | 2 | 7.13
O=C(Cn1cnc2c(nnn2-c2ccccc2)c1=O)NCC1CCCO1 (centres undefined) | -6.44 | 8.14 | -2.94 | 100% | 94.3% | 1.41 | 1.65
CCN1CCN(c2cc(C)c3cc(NC(=O)c4cnccn4)ccc3n2)CC1 | -11.2 | 1.29 | -3.82 | 84.5% | 89.5% | -0.02 | -0.42
CCC(=O)Nc1c(OC(=O)CC)ccc2c(C)cc(=O)oc12 | 5.45 | 4.76 | -2.02 | 105% | 88.7% | 0.835 | -0.83
CC(=O)N(c1c(C)n(C)n(-c2ccccc2)c1=O)C1(C(=O)NC2CCCC2)CCCCC1 | -1.1 | -19 | -1.56 | 95.1% | 95.8% | 0.27 | -1.24
Cc1cccc(NC(=O)Nc2ccc(C#N)cc2)n1 | -15.2 | -6.73 | -5.92 | 18.1% (active) | 17.4% (active) | -0.505 | 3.51
COc1cccc(NS(=O)(=O)c2nc3nc(C)cc(C)n3n2)c1 | -10.2 | -2.87 | -1.57 | 108% | 98.9% | 2.01 | -1
COc1ccc(CSc2nncn2N)cc1Br | 8.95 | 5.08 | -2.01 | 101% | 90.8% | 1.08 | 0.88
COc1cc(C(=O)Oc2c(CN3CCOCC3)cc(Cl)c3cccnc23)cc(OC)c1OC | -8.94 | -33.1 | -8.41 | 6.72% (active) | 4.81% (active) | 1.09 | 0.27
CCOc1ccc(Br)cc1/C=N/O | -17.4 | -29.9 | -1.73 | 80.3% | 87.1% | 0.11 | -0.16
CCn1c(=O)c2cc(C(=O)N3CCOCC3)sc2c2ccccc21 | -8.55 | -14.5 | -3.34 | 102% | 87.3% | 0.84 | 2.72
CCc1nnc(NC(=O)CN2CCOCC2)s1 | -2.81 | -19.4 | -1.62 | 95.8% | 101% | 1.18 | 6.14
CCOC(=O)c1oc2cc(O)c(CC)cc2c(=O)c1-c1ccc2c(c1)OCCO2 | -22.8 | -16.3 | -2.23 | 101% | 91.7% | 3 | 5.4
CCn1cc(C(=O)Nc2ccc3c(c2)OCCO3)c2cc(OC)c(OC)cc2c1=O | -10 | 2.6 | -6.05 | 101% | 88.6% | 0.915 | -1.36
O=C(Cn1cnc2c(nnn2-c2ccccc2)c1=O)NCc1ccco1 | 1.43 | 3.14 | -3.77 | 104% | 89.8% | 0.32 | 0.83
O=C1CCCCCN1Cc1nnc(SCc2nc3ccccc3s2)n1-c1ccccn1 | -3.83 | 19.8 | -3.45 | 91.7% | 95% | 1.07 | 2.7
CNc1oc(-c2ccccc2)nc1C#N | 1.34 | 21.3 | 2.14 | 101% | 102% | -0.58 | 5.84
O=C(O)CCc1n[nH]c(=S)[nH]c1=O | -5.76 | -17.3 | -1.6 | 102% | 106% | 0.76 | -0.69

Structure (SMILES) | growth inhibition [1] [%] | growth inhibition [2] [%] | viability increase [3] [%] | viability [4] | viability [5] | inhibition [6] [%] | RAM network inhibition [7] [%]
COc1ccc(N2C(=O)c3ccccc3NC23CCCCC3)cc1 | -13.4 | -9.03 | -1.34 | 94.8% | 91.5% | 0.47 | 1.91
Cn1c(Cn2c(=O)sc3ccccc32)nnc1SCC(=O)Nc1ccc(Cl)cc1 | -9.07 | -17.2 | -3.25 | 98.6% | 89% | 3.06 | 5.32
CCC1CCCCN1Cc1nc2c(c(=O)n(C)c(=O)n2C)n1Cc1ccccc1 (centres undefined) | 6.88 | -0.26 | 3.7 | 75.3% | 74.4% | 2.1 | 2.14
CCSc1nc2c(c(=O)[nH]1)C(C(C)C)C(C#N)=C(N)O2 (centres undefined) | -20.5 | -13 | -2.8 | 106% | 98.9% | 0.63 | 2.73
CCOC(=O)c1c(NC(=O)c2cc(C3CC3)on2)sc2c1CCCC2 | -9.14 | 0.505 | -1.3 | 102% | 97.5% | 1.49 | 8.09
COc1ccccc1CNC(=O)C1CCN(S(=O)(=O)c2cccc3cccnc23)CC1 | 5.11 | 0.02 | -1.41 | 108% | 97.2% | -0.9 | -0.93
COc1ccc(S(=O)(=O)N2CCN(C)CC2)cc1Br | -1.05 | 9.22 | -2.75 | 95% | 92% | 1.01 | -0.01
O=C(NC1=NCCS1)c1csc2ccccc12 | -9.29 | 27.3 | -3.86 | 74% | 79% | 1.16 | 1.26
CC(=O)c1ccc2c3c(ccc(O)c13)CC2 | -1.21 | 7.16 | -4.04 | 97.2% | 88% | 1.52 | 5.46
CCOC(=O)C(C(=O)OCC)=C1OC(=O)c2ccccc21 | -11.1 | -7.16 | 0.39 | 98.6% | 96.4% | 2.19 | 2.35
CCOC(=O)C1=C(C)OC(N)=C(C#N)C1c1c(C)nn(-c2ccccc2)c1Cl (centres undefined) | -11.9 | -20 | -3.98 | 102% | 98.1% | 3.71 | 7.39
O=C(Nc1cccc(Br)c1)c1cc2ccccc2o1 | -5.65 | -7.8 | -5 | 65.5% | 64.3% | 0.03 | 3.48
CCN1C(=O)N(CC)C(O)(c2ccccc2)C1(O)c1ccccc1 (centres undefined) | -12.7 | -8.41 | -2.16 | 97.1% | 94.8% | 2.12 | 6.55
COc1ccc(C2N(c3cc(Cl)ccc3OC)C(=O)C3CCCN32)cc1OC (centres undefined) | -8.95 | -8.17 | -1.86 | 106% | 95.9% | 1.02 | 7.33
O=C(NCCN1CCOCC1)c1ccc2c(c1)N(Cc1ccc(F)cc1)C(=O)CS2 | -16.1 | -8.1 | 3.02 | 92.5% | 88.9% | 0.08 | 0.11
O=C(CN1CCN(Cc2ccc(Cl)cc2)C1=O)NCCN1CCCC1 | 1.2 | 9.72 | -0.85 | 107% | 96.7% | 1.54 | 1.2
CC1=C(C(=O)OC2CCCCC2)C(c2ccco2)n2ncnc2N1 (centres undefined) | -9.02 | 4.91 | -1.43 | 90.7% | 88.8% | 1.47 | 5.64
Cc1nc2sc(C(c3cccs3)N3CCN(C(=O)c4ccco4)CC3)c(O)n2n1 (centres undefined) | -1.15 | -6.47 | -3.62 | 102% | 100% | 0.74 | -1.05
